Experimental data taken from ChEMBL document CHEMBL2424622, “Development of amino-pyrimidine inhibitors of c-Jun N-terminal kinase (JNK): kinase profiling guided optimization of a 1,2,3-benzotriazole lead” (Bioorg Med Chem Lett, 2013).

Assays:
[1] = target: Cyclin-dependent kinase 11B (Homo sapiens, UniProt P21127); test: Competitive binding affinity to CDC2L1 (unknown origin) at 10 uM in presence of ATP relative to control
In short: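 In vitro ATP-site competition binding format, run as one member of a diverse 128-kinase profiling panel. Each compound was tested at a single concentration across the whole panel.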

[2] = tested on: Tyrosine-protein kinase ABL1 (Homo sapiens), P00519 [E255K]; test: Competitive binding affinity to ABL1 E255K mutant (unknown origin) at 10 uM in presence of ATP relative to control
Sequence of Tyrosine-protein kinase ABL1 (Homo sapiens), P00519 [E255K] (P00519 whole entry E255K): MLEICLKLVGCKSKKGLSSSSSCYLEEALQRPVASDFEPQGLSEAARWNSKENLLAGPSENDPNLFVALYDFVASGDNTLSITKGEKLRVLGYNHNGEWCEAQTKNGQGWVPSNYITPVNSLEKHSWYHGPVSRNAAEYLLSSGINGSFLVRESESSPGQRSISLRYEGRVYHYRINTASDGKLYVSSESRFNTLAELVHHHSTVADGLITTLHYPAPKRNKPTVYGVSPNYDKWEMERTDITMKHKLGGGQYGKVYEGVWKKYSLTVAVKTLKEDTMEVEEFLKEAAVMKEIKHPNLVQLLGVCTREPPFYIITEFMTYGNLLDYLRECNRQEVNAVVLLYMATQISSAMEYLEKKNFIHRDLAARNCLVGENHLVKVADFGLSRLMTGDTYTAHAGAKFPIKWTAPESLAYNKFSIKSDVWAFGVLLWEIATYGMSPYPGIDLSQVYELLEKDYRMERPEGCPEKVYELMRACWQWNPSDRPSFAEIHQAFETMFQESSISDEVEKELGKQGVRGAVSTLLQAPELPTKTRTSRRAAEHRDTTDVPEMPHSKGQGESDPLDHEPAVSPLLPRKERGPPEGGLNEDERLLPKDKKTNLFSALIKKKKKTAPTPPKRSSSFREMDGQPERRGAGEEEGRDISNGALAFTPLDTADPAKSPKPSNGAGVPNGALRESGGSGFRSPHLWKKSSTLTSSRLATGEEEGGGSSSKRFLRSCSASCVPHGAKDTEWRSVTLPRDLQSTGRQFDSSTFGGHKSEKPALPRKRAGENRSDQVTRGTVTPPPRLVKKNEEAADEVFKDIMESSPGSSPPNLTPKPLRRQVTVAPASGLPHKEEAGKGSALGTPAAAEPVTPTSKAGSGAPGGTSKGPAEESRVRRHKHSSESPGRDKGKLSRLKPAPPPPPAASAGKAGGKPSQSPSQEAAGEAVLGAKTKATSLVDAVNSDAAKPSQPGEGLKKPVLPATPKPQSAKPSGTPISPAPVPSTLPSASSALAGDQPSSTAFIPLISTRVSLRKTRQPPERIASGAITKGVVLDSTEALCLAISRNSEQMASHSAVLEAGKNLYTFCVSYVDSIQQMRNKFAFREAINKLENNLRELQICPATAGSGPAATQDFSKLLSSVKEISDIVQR

[3] = target: Macrophage colony-stimulating factor 1 receptor (Homo sapiens) (UniProt P07333); test: Competitive binding affinity to CSF1R (unknown origin) at 10 uM in presence of ATP relative to control
Sequence of Macrophage colony-stimulating factor 1 receptor (Homo sapiens) (P07333 whole entry): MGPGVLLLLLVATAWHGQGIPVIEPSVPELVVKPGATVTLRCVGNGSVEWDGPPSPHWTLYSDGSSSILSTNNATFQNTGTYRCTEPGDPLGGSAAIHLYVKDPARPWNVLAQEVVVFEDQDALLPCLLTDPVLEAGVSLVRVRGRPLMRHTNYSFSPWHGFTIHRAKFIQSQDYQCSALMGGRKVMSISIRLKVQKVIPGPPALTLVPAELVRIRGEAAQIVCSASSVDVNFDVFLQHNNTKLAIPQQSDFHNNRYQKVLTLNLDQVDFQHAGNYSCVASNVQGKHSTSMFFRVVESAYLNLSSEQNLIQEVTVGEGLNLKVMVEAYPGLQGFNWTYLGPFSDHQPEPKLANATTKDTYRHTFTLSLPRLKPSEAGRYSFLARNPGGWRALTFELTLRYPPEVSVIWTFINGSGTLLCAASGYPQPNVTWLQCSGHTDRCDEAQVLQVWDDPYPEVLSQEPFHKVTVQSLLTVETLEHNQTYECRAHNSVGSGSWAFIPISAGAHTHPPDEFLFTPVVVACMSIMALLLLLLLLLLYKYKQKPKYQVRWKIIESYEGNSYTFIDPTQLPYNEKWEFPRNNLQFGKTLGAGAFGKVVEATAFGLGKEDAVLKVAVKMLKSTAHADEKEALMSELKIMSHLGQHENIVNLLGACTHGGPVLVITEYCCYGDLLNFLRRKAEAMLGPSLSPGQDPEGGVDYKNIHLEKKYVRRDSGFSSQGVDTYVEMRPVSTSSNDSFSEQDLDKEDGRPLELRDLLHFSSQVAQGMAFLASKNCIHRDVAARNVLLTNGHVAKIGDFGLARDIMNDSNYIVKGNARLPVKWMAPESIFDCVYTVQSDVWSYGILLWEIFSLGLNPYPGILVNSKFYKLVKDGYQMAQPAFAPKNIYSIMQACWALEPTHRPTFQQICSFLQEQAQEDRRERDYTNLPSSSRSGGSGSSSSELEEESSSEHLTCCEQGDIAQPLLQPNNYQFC
In short: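 In vitro ATP-site competition binding assay across a diverse panel of 128 kinases, with each compound tested at a single concentration. Kinase binding is expressed relative to control.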

[4] = target: Activin receptor type-2A (Homo sapiens) (UniProt P27037); test: Competitive binding affinity to ACVR2A (unknown origin) at 10 uM in presence of ATP relative to control
Sequence of Activin receptor type-2A (Homo sapiens) (P27037 whole entry): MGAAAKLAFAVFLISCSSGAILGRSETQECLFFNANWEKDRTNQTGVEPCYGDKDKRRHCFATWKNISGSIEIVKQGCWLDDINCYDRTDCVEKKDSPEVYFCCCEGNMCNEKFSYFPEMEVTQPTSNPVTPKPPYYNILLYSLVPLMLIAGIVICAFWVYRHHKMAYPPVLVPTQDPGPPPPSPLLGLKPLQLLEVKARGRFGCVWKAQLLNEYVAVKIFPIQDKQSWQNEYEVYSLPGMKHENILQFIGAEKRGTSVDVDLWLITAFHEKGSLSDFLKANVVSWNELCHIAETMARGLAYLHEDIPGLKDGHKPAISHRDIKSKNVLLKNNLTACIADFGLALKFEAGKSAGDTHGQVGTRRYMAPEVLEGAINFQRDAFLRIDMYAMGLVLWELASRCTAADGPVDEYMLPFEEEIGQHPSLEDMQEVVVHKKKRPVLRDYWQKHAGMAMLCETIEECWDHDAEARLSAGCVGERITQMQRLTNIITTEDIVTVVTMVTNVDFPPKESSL

[5] = target: Cyclin-dependent kinase 19 (Homo sapiens) (UniProt Q9BWU1); test: Competitive binding affinity to CDK19 (unknown origin) at 10 uM in presence of ATP relative to control
Sequence of Cyclin-dependent kinase 19 (Homo sapiens) (Q9BWU1 whole entry, looked up): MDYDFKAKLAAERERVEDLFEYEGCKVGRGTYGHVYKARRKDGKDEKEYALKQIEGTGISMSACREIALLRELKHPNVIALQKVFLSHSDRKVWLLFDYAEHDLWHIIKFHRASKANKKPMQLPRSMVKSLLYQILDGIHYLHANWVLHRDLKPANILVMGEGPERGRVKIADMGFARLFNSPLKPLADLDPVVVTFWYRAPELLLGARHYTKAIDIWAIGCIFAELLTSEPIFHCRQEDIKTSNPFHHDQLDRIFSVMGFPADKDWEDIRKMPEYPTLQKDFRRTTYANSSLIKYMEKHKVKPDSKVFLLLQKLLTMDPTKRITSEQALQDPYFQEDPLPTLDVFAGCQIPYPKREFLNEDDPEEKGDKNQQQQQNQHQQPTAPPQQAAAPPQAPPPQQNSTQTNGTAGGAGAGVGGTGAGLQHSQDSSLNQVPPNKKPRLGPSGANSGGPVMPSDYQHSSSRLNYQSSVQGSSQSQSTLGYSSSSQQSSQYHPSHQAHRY

[6] = target: Cyclin-dependent kinase 14 (Homo sapiens) (UniProt O94921); test: Competitive binding affinity to PFTK1 (unknown origin) at 10 uM in presence of ATP relative to control
Sequence of Cyclin-dependent kinase 14 (Homo sapiens) (O94921 whole entry): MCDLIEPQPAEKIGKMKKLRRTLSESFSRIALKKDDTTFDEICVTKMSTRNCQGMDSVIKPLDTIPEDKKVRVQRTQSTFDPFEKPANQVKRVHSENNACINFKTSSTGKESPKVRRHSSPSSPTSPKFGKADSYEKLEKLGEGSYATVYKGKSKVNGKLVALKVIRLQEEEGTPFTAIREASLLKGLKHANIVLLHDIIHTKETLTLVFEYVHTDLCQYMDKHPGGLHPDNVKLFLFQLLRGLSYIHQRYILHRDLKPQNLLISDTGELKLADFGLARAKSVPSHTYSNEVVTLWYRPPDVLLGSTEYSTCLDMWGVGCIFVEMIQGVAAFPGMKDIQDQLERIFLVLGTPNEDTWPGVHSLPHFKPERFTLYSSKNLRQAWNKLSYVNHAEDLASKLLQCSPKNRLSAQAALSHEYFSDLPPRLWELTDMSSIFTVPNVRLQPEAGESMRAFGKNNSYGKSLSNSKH

[7] = target: Interferon-induced, double-stranded RNA-activated protein kinase (Homo sapiens, UniProt P19525); test: Competitive binding affinity to PRKR (unknown origin) at 10 uM in presence of ATP relative to control
Sequence of Interferon-induced, double-stranded RNA-activated protein kinase (P19525 whole entry): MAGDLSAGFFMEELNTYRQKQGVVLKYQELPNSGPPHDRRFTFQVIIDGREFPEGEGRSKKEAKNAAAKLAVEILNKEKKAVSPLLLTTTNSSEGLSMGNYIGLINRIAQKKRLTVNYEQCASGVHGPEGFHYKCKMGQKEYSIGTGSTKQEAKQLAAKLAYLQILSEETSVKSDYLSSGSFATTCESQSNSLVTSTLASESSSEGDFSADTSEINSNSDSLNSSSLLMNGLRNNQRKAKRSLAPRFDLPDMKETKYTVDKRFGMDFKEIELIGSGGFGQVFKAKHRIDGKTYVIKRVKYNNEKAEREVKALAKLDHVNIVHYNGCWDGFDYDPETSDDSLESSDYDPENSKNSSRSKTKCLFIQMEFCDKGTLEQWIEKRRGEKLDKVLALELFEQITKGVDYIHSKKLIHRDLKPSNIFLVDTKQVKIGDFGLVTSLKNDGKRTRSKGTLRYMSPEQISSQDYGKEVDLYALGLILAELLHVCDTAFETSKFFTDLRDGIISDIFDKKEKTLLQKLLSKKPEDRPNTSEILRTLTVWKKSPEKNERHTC

[8] = target: T1, Phosphatidylinositol 5-phosphate 4-kinase type-2 beta (Homo sapiens) (UniProt P78356); test: Competitive binding affinity to PIP5K2B (unknown origin) at 10 uM in presence of ATP relative to control
T1 sequence (whole entry): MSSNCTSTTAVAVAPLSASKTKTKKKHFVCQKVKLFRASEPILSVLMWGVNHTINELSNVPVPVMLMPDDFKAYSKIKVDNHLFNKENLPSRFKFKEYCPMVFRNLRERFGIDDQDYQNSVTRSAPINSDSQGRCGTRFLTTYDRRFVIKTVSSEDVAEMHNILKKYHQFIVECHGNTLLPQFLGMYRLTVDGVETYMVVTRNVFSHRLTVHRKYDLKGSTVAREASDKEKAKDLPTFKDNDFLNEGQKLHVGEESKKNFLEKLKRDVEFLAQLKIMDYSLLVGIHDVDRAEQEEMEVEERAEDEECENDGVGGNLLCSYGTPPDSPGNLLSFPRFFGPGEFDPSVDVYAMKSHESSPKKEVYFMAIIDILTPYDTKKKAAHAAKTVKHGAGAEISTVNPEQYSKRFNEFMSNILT

[9] = target: T2, Serine/threonine-protein kinase D2 (Homo sapiens) (UniProt Q9BZL6); test: Competitive binding affinity to PRKD2 (unknown origin) at 10 uM in presence of ATP relative to control
T2 sequence (whole entry): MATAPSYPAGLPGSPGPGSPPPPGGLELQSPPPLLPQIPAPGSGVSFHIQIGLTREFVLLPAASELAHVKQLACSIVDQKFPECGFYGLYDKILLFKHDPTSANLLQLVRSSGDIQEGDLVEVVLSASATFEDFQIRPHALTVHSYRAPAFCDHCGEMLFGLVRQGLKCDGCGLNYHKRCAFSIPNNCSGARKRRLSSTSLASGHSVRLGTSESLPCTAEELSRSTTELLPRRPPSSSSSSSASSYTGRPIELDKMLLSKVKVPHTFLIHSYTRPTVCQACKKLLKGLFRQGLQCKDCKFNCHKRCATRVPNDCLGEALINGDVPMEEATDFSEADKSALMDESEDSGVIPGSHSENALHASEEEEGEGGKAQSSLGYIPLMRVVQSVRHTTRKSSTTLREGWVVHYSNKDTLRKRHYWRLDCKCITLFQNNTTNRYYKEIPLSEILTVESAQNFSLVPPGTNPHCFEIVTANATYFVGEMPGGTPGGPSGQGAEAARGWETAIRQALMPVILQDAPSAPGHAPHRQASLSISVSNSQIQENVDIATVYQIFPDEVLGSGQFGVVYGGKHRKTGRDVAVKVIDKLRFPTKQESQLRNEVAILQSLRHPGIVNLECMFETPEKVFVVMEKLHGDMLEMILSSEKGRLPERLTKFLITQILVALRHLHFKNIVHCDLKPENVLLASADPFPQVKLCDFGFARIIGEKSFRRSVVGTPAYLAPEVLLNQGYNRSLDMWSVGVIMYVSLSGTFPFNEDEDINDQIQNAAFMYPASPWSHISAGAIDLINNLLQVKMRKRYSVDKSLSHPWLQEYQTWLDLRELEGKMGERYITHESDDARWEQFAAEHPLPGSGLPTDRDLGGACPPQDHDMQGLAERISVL

Sequence of Cyclin-dependent kinase 11B (P21127 whole entry): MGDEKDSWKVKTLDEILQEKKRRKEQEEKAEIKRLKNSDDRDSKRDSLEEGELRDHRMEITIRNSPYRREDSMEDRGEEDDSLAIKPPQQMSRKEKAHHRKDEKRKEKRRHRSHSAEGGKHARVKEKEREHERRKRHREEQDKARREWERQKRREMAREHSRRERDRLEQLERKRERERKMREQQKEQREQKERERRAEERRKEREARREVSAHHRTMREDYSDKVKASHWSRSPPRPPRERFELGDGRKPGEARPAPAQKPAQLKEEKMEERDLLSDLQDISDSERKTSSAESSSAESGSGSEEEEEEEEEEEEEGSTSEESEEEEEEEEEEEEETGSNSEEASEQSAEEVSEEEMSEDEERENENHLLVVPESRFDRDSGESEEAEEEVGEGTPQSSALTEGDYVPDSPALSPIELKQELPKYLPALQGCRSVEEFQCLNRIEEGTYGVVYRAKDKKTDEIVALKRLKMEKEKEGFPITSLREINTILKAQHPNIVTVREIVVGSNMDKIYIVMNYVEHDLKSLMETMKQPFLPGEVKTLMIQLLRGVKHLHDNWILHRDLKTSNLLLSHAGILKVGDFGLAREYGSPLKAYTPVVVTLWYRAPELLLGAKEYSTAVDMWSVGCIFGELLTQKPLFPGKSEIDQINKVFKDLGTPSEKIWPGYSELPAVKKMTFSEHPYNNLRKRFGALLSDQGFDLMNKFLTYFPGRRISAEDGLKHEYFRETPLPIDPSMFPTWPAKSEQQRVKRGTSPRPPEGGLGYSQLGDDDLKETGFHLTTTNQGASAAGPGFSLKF

| SMILES | inhibition [1] | inhibition [2] | inhibition [3] | inhibition [4] | inhibition [5] | inhibition [6] | inhibition [7] | inhibition [8] | inhibition [9] |
| --- | --- | --- | --- | --- | --- | --- | --- | --- | --- |
| CS(=O)(=O)CCCOc1cccc2c1ccn2-c1ccnc(N[C@H]2CC[C@H](C(=O)N3CCC(O)CC3)CC2)n1 | > 85% | – | – | – | – | – | – | – | – |
| O[C@H]1CC[C@H](Nc2nccc(-n3ccc4ccccc43)n2)CC1 | 97% | < 50% | < 50% | < 50% | 70% | < 50% | 95% | < 50% | 88% |
| O[C@H]1CC[C@H](Nc2nccc(-n3nnc4ccccc43)n2)CC1 | 100% | < 50% | < 50% | < 50% | 82% | 79% | 100% | 74% | 98% |
| O[C@H]1CC[C@H](Nc2nccc(-n3ncc4ccccc43)n2)CC1 | 97% | < 50% | 74% | < 50% | < 50% | < 50% | 100% | 92% | 91% |
| O[C@H]1CC[C@H](Nc2nccc(-c3n[nH]c4ccccc34)n2)CC1 | – | < 50% | 97% | < 50% | – | – | – | – | – |
